Experimental data from ChEMBL document CHEMBL4261628, “1H-pyrrolo[2,3-b]pyridine: A new scaffold for human neutrophil elastase (HNE) inhibitors” (Bioorg Med Chem, 2018).
Active and inactive are the calls of the source. The calls are words filed in the database; no cut-off is given here.

biological target: T1, Neutrophil elastase (Homo sapiens) (UniProt P08246); test: Inhibition of human neutrophil elastase at 50 uM using N-methylsuccinyl-Ala-Ala-Pro-Val-7-amino-4-methylcoumarin as substrate measured every 30 secs for 10 mins by fluorescence assay
T1 sequence (whole entry): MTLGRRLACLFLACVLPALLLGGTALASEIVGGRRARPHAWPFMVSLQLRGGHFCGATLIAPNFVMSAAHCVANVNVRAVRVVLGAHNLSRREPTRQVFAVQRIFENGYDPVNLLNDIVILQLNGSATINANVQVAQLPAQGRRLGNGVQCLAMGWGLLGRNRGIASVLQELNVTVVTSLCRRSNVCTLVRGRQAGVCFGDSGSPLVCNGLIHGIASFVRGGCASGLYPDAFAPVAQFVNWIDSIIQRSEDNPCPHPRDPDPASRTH
Outline: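 HNE (20 mU/mL) in 200 mM Tris-HCl pH 7.5 with 0.01% BSA and 0.05% Tween-20. Compound from 5 mM DMSO stock, 1% DMSO final, tested up to 50 µM. Reaction started with 25 µM final substrate. Fluorescence read at ex 355/em 460 nm, 25 °C. No inhibition at 50 µM is reported as N.A.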

| SMILES | inhibition |
| --- | --- |
| Cc1cccc(C(=O)n2cc(-c3ccsc3)c3cccnc32)c1 | inactive |
| Cc1cccc(C(=O)n2ccc3cccnc32)c1 | inactive |
| CCOC(=O)c1cn(CC(=O)Nc2ccccc2)c2ncccc12 | inactive |
| N#Cc1cn(CC(=O)Nc2ccccc2)c2ncccc12 | inactive |
| Cn1cc(C(=O)Nc2ccccc2)c2cccnc21 | inactive |

system: not listed separately; test: Half life in 0.05 M phosphate buffer of pH 7.3 at 25 degC by spectrophotometric analysis; assay type: physicochemical

| SMILES | half-life [h] |
| --- | --- |
| CCOC(=O)c1cn(C(=O)c2cccc(C)c2)c2ncccc12 | 3.5 |
| CCOC(=O)c1cn(C(=O)C2CC2)c2ncccc12 | 14.4 |
| N#Cc1cn(C(=O)C2CC2)c2ncccc12 | 6.8 |
| Cc1cccc(C(=O)n2cc(C(=O)Nc3ccccc3)c3cccnc32)c1 | 3.4 |
| CCOC(=O)c1cn(C(=O)c2ccc(C)cc2)c2ncccc12 | 4.3 |
| Cc1ccc(C(=O)n2cc(C#N)c3cccnc32)cc1 | 2.6 |
| CCCCC(=O)n1cc(C#N)c2cccnc21 | 1.9 |
| Cc1cccc(C(=O)n2cc([N+](=O)[O-])c3cccnc32)c1 | 0.4 |
| Cc1cccc(C(=O)n2cc(-c3nc(C)no3)c3cccnc32)c1 | 2.4 |
| Cc1cccc(C(=O)n2cc(C#N)c3cccnc32)c1 | 1.9 |
